Experimental data taken from ChEMBL document CHEMBL5303300, “EUbOPEN Chemogenomics Library - Multiplex” (2023).
Several values for one entry are separate records, joined by “and”; a condition that tells them apart may be missing. Identical values can stand only once.

Test system: U2OS
Test: Multiplex assay against U2OS
Assay type: toxicity, cell-based
Settings: human, number of replicates 2
How it was run: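 Live cells were stained at seeding with Hoechst33342, BioTracker Green Microtubule Cytoskeleton Dye, MitoTracker Red and Annexin V Alexa Fluor 680, then imaged on a CQ1 microscope at 37°C and 5% CO2 after compound addition. CellPathfinder machine-learning gating split cells into Hoechst high-intensity objects or normal cells. Normal cells were split into healthy, pyknosed or fragmented nuclei, and pyknosed cells into mitotic or apoptotic. Tubulin, mitochondrial-mass and membrane-permeability phenotypes are per cents of healthy-nucleus cells.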

[1] = 12 h, 1 µM, compound concentration 1 uM
[2] = 12 h, 10 µM, compound concentration 10 uM
[3] = 24 h, 1 µM, compound concentration 1 uM
[4] = 24 h, 10 µM, compound concentration 10 uM
[5] = 48 h, 1 µM, compound concentration 1 uM
[6] = 48 h, 10 µM, compound concentration 10 uM

`COc1cc(Nc2cnc(C#N)c(O[C@H](C)CN(C)C)n2)ncc1-c1cnn(C)c1` was tested, and the “Population Apoptotic (%)” value [1] was 100% and 59%, the “Population Healthy Nuclei (%)” value [1] was 63% and 83% and the “Population Hoechst High Intensity Objects (%)” value [1] was 0%. The “Population Mitochondria Different-Phenotype (%)” value [1] was 8% and 2%, the “Population Normal (%)” value [1] was 100% and the “Population Pyknosed Nuclei (%)” value [1] was 10% and 11%. For the same compound, the “Population Tubulin-Different-Phenotype (%)” value [1] was 75% and 63%, the “Population Apoptotic (%)” value [2] was 88% and 56% and the “Population Healthy Nuclei (%)” value [2] was 39% and 74%. For the same compound, the “Population Hoechst High Intensity Objects (%)” value [2] was 0%, the “Population Mitochondria Different-Phenotype (%)” value [2] was 6% and 8% and the “Population Normal (%)” value [2] was 100%. For the same compound, the “Population Pyknosed Nuclei (%)” value [2] was 21% and 15%, the “Population Tubulin-Different-Phenotype (%)” value [2] was 25% and 32% and the “Population Apoptotic (%)” value [3] was 50% and 76%. The “Population Healthy Nuclei (%)” value [3] was 67% and 86%, the “Population Hoechst High Intensity Objects (%)” value [3] was 0% and the “Population Membrane Permeable-Phenotype (%)” value [3] was 0% and 2%. For the same compound, the “Population Mitochondria Different-Phenotype (%)” value [3] was 0%, the “Population Mitotic Cells (%)” value [3] was 50% and 24% and the “Population Normal (%)” value [3] was 100%. For the same compound, the “Population Pyknosed Nuclei (%)” value [3] was 10% and 8%, the “Population Tubulin-Different-Phenotype (%)” value [3] was 81% and 72% and the “Population Apoptotic (%)” value [4] was 87% and 64%. For the same compound, the “Population Fragmented Nuclei (%)” value [4] was 33% and 11%, the “Population Healthy Nuclei (%)” value [4] was 37% and 67% and the “Population Hoechst High Intensity Objects (%)” value [4] was 6% and 2%. For the same compound, the “Population Mitochondria Different-Phenotype (%)” value [4] was 20% and 9%, the “Population Mitotic Cells (%)” value [4] was 12% and 35% and the “Population Normal (%)” value [4] was 93% and 97%. The “Population Pyknosed Nuclei (%)” value [4] was 29% and 20%, the “Population Tubulin-Different-Phenotype (%)” value [4] was 60% and 44% and the “Population Apoptotic (%)” value [5] was 66% and 62%. For the same compound, the “Population Healthy Nuclei (%)” value [5] was 55% and 83%, the “Population Hoechst High Intensity Objects (%)” value [5] was 0% and the “Population Membrane Permeable-Phenotype (%)” value [5] was 2%. The “Population Mitochondria Different-Phenotype (%)” value [5] was 0%, the “Population Mitotic Cells (%)” value [5] was 33% and 37% and the “Population Normal (%)” value [5] was 100% and 99%. For the same compound, the “Population Pyknosed Nuclei (%)” value [5] was 28% and 12%, the “Population Tubulin-Different-Phenotype (%)” value [5] was 94% and 74% and the “Population Apoptotic (%)” value [6] was 100% and 85%. The “Population Fragmented Nuclei (%)” value [6] was 31% and 20%, the “Population Healthy Nuclei (%)” value [6] was 20% and 46% and the “Population Hoechst High Intensity Objects (%)” value [6] was 3% and 0%. The “Population Membrane Permeable-Phenotype (%)” value [6] was 16% and 7%, the “Population Mitochondria Different-Phenotype (%)” value [6] was 16% and 10% and the “Population Mitotic Cells (%)” value [6] was 0% and 14%. For the same compound, the “Population Normal (%)” value [6] was 96% and 99%, the “Population Pyknosed Nuclei (%)” value [6] was 48% and 33% and the “Population Tubulin-Different-Phenotype (%)” value [6] was 50% and 59%.
`Cc1ccc2c(c1CCC(=O)O)CC[C@@H](NS(=O)(=O)c1ccc(Cl)cc1)C2` [TERUTROBAN] was tested, and the “Population Apoptotic (%)” value [1] was 44% and 33%, the “Population Healthy Nuclei (%)” value [1] was 83% and 55% and the “Population Hoechst High Intensity Objects (%)” value [1] was 0%. For the same compound, the “Population Membrane Permeable-Phenotype (%)” value [1] was 1% and 0%, the “Population Mitochondria Different-Phenotype (%)” value [1] was 1% and 0% and the “Population Mitotic Cells (%)” value [1] was 56% and 66%. For the same compound, the “Population Normal (%)” value [1] was 100%, the “Population Pyknosed Nuclei (%)” value [1] was 11% and 7% and the “Population Tubulin-Different-Phenotype (%)” value [1] was 92% and 47%. The “Population Apoptotic (%)” value [2] was 44% and 50%, the “Population Fragmented Nuclei (%)” value [2] was 8% and 2% and the “Population Healthy Nuclei (%)” value [2] was 76% and 86%. For the same compound, the “Population Hoechst High Intensity Objects (%)” value [2] was 0%, the “Population Membrane Permeable-Phenotype (%)” value [2] was 4% and 2% and the “Population Mitochondria Different-Phenotype (%)” value [2] was 2% and 0%. The “Population Mitotic Cells (%)” value [2] was 55% and 50%, the “Population Normal (%)” value [2] was 100% and the “Population Pyknosed Nuclei (%)” value [2] was 15% and 10%. For the same compound, the “Population Tubulin-Different-Phenotype (%)” value [2] was 73% and 87%, the “Population Apoptotic (%)” value [3] was 50% and 61% and the “Population Healthy Nuclei (%)” value [3] was 61% and 87%. For the same compound, the “Population Hoechst High Intensity Objects (%)” value [3] was 0%, the “Population Membrane Permeable-Phenotype (%)” value [3] was 0% and 1% and the “Population Mitochondria Different-Phenotype (%)” value [3] was 0%. For the same compound, the “Population Mitotic Cells (%)” value [3] was 50% and 38%, the “Population Normal (%)” value [3] was 100% and the “Population Pyknosed Nuclei (%)” value [3] was 5% and 8%. The “Population Tubulin-Different-Phenotype (%)” value [3] was 66% and 92%, the “Population Apoptotic (%)” value [4] was 66% and 62% and the “Population Fragmented Nuclei (%)” value [4] was 9% and 2%. The “Population Healthy Nuclei (%)” value [4] was 81% and 87%, the “Population Hoechst High Intensity Objects (%)” value [4] was 0% and the “Population Membrane Permeable-Phenotype (%)” value [4] was 5% and 0%. For the same compound, the “Population Mitochondria Different-Phenotype (%)” value [4] was 3% and 0%, the “Population Mitotic Cells (%)” value [4] was 33% and 37% and the “Population Normal (%)” value [4] was 100%. For the same compound, the “Population Pyknosed Nuclei (%)” value [4] was 8% and 10%, the “Population Tubulin-Different-Phenotype (%)” value [4] was 75% and 92% and the “Population Apoptotic (%)” value [5] was 37% and 58%. The “Population Healthy Nuclei (%)” value [5] was 66% and 91%, the “Population Hoechst High Intensity Objects (%)” value [5] was 0% and the “Population Membrane Permeable-Phenotype (%)” value [5] was 2%. For the same compound, the “Population Mitochondria Different-Phenotype (%)” value [5] was 0%, the “Population Mitotic Cells (%)” value [5] was 62% and 41% and the “Population Normal (%)” value [5] was 100%. The “Population Pyknosed Nuclei (%)” value [5] was 11% and 5%, the “Population Tubulin-Different-Phenotype (%)” value [5] was 73% and 94% and the “Population Apoptotic (%)” value [6] was 25% and 57%. The “Population Fragmented Nuclei (%)” value [6] was 3% and 1%, the “Population Healthy Nuclei (%)” value [6] was 85% and 91% and the “Population Hoechst High Intensity Objects (%)” value [6] was 0%. The “Population Membrane Permeable-Phenotype (%)” value [6] was 4% and 1%, the “Population Mitochondria Different-Phenotype (%)” value [6] was 4% and 0% and the “Population Mitotic Cells (%)” value [6] was 75% and 42%. The “Population Normal (%)” value [6] was 100%, the “Population Pyknosed Nuclei (%)” value [6] was 10% and 6% and the “Population Tubulin-Different-Phenotype (%)” value [6] was 72% and 93%.
With `CN(C)C/C=C/C(=O)Nc1ccc(C(=O)Nc2cccc(Nc3ncc(Cl)c(-c4c[nH]c5ccccc45)n3)c2)cc1` the “Population Apoptotic (%)” value [1] was 81% and 93%, the “Population Fragmented Nuclei (%)” value [1] was 12% and 3% and the “Population Healthy Nuclei (%)” value [1] was 53% and 73%. The “Population Hoechst High Intensity Objects (%)” value [1] was 0%, the “Population Membrane Permeable-Phenotype (%)” value [1] was 0% and 2% and the “Population Mitochondria Different-Phenotype (%)” value [1] was 0% and 4%. The “Population Mitotic Cells (%)” value [1] was 18% and 6%, the “Population Normal (%)” value [1] was 100% and the “Population Pyknosed Nuclei (%)” value [1] was 34% and 22%. For the same compound, the “Population Tubulin-Different-Phenotype (%)” value [1] was 64% and 72%, the “Population Apoptotic (%)” value [2] was 96% and 89% and the “Population Fragmented Nuclei (%)” value [2] was 17% and 9%. The “Population Healthy Nuclei (%)” value [2] was 35% and 56%, the “Population Hoechst High Intensity Objects (%)” value [2] was 0% and the “Population Membrane Permeable-Phenotype (%)” value [2] was 18% and 17%. For the same compound, the “Population Mitochondria Different-Phenotype (%)” value [2] was 4% and 11%, the “Population Mitotic Cells (%)” value [2] was 3% and 10% and the “Population Normal (%)” value [2] was 100%. The “Population Pyknosed Nuclei (%)” value [2] was 46% and 34%, the “Population Tubulin-Different-Phenotype (%)” value [2] was 40% and 48% and the “Population Apoptotic (%)” value [3] was 83% and 94%. The “Population Fragmented Nuclei (%)” value [3] was 17% and 9%, the “Population Healthy Nuclei (%)” value [3] was 31% and 40% and the “Population Hoechst High Intensity Objects (%)” value [3] was 0% and 1%. The “Population Mitochondria Different-Phenotype (%)” value [3] was 27% and 12%, the “Population Normal (%)” value [3] was 100% and 98% and the “Population Pyknosed Nuclei (%)” value [3] was 51% and 50%. The “Population Tubulin-Different-Phenotype (%)” value [3] was 100% and 77%, the “Population Apoptotic (%)” value [4] was 92% and 98% and the “Population Fragmented Nuclei (%)” value [4] was 21% and 11%. For the same compound, the “Population Healthy Nuclei (%)” value [4] was 18% and 31%, the “Population Hoechst High Intensity Objects (%)” value [4] was 0% and 1% and the “Population Membrane Permeable-Phenotype (%)” value [4] was 46% and 27%. For the same compound, the “Population Mitochondria Different-Phenotype (%)” value [4] was 23% and 31%, the “Population Mitotic Cells (%)” value [4] was 7% and 1% and the “Population Normal (%)” value [4] was 100% and 98%. The “Population Pyknosed Nuclei (%)” value [4] was 59% and 57%, the “Population Tubulin-Different-Phenotype (%)” value [4] was 61% and 54% and the “Population Apoptotic (%)” value [5] was 84% and 96%. The “Population Fragmented Nuclei (%)” value [5] was 17% and 10%, the “Population Healthy Nuclei (%)” value [5] was 14% and 18% and the “Population Hoechst High Intensity Objects (%)” value [5] was 0% and 2%. The “Population Membrane Permeable-Phenotype (%)” value [5] was 50% and 44%, the “Population Mitochondria Different-Phenotype (%)” value [5] was 50% and 48% and the “Population Normal (%)” value [5] was 100% and 97%. The “Population Pyknosed Nuclei (%)” value [5] was 67% and 70%, the “Population Tubulin-Different-Phenotype (%)” value [5] was 100% and 88% and the “Population Apoptotic (%)” value [6] was 99% and 95%. The “Population Fragmented Nuclei (%)” value [6] was 7% and 19%, the “Population Hoechst High Intensity Objects (%)” value [6] was 3% and 0% and the “Population Mitochondria Different-Phenotype (%)” value [6] was 67% and 100%. The “Population Mitotic Cells (%)” value [6] was 0% and 4%, the “Population Normal (%)” value [6] was 96% and 100% and the “Population Pyknosed Nuclei (%)” value [6] was 79% and 78%. The “Population Tubulin-Different-Phenotype (%)” value [6] was 89% and 100%.
